PKA-R2B activ: PKA-R2B complex activation | P22694+P31323 | PKA-R2B holoenzyme dissociation, Cy5-IP20 fluorescence polarization; R2B truncated from residue 108, S112A mutant; 0% DMSO only, 100% 113 µM cGMP | activation, % at 11.4 µM | 340,000 tested, 0.079% active | AID 504700;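 active means activation above a cutoff set at the mean over all compounds plus 3 SD, cut at about 18% in these data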;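 further: higher means more holoenzyme dissociation and a rise in polarization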
PfGluPho inh: PfG6PD (Plasmodium falciparum) enzyme inhibition; PfGluPho enzyme, NADPH resazurin-diaphorase fluorescence; inhibition, % at 20 µM; 350,000 tested, 0.78% active; AID 504690;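 active means inhibition reaching at least a set limit at 20 µM in the primary screen, cut at about 59% in these data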
T cell HTS: modulates CD8 T cell binding to vesicles. AID 2052. response (vesicle binding), % at 7 µM. 2C CD8+ T cell-vesicle binding, flow cytometry; active compounds read low. 330,000 tested, 0.068% active;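 active means response, share of CD8 T cells binding vesicles, and their 90th percentile fluorescence all below set limits, cut at about 80% in these data, passing the limit was not always enough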;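 further: values below 100% mean blocked vesicle binding to the CD8+ T cells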
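incubation = binding step 1.5 h, 37 °C, antibody labelling 20 min, ice | test system = 2C mouse CD8+ T cells | read-out basis = percent CD8+ FL2 mean versus row control | controls = Peptide-free naked vesicles (low) and QL9 vesicles with 0.7% DMSO vehicle (high) | detection = flow cytometry of vesicle-bound cells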
ATG4B inh: blocks human ATG4B protease cleavage of LC3 substrate; Q9Y4P1; ATG4B cleavage of LC3-PLA2, NBD-HPC fluorescence, 1 h; inhibition, % at 8.33 µM; 340,000 tested, 0.51% active; in the data active means inhibition above about 40%
PKA-R1A act: PKA-R1A complex activation; PKA-R1A dissociation, Cy5-IP20 fluorescence polarization; scaled: DMSO 0%, 113 µM cGMP 100%; activation, % at 11.4 µM; 340,000 tested, 0.083% active; AID 504707;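 active means percent activation above the mean of all tested compounds plus 3 SD, cut at about 19% in these data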;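 further: higher means more PKAc released from R1A so a rise in polarization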
HKDC1 inh: HKDC1 (human) hexokinase inhibition; Q2TB90; recombinant HKDC1, G6PDH/diaphorase resazurin coupled fluorescence; inhibition, % at 20 µM; 340,000 tested, 0.16% active;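 active means inhibition above about 35% when tested at 20 µM, limit read from the data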
Target sequence (Q2TB90 whole entry, looked up): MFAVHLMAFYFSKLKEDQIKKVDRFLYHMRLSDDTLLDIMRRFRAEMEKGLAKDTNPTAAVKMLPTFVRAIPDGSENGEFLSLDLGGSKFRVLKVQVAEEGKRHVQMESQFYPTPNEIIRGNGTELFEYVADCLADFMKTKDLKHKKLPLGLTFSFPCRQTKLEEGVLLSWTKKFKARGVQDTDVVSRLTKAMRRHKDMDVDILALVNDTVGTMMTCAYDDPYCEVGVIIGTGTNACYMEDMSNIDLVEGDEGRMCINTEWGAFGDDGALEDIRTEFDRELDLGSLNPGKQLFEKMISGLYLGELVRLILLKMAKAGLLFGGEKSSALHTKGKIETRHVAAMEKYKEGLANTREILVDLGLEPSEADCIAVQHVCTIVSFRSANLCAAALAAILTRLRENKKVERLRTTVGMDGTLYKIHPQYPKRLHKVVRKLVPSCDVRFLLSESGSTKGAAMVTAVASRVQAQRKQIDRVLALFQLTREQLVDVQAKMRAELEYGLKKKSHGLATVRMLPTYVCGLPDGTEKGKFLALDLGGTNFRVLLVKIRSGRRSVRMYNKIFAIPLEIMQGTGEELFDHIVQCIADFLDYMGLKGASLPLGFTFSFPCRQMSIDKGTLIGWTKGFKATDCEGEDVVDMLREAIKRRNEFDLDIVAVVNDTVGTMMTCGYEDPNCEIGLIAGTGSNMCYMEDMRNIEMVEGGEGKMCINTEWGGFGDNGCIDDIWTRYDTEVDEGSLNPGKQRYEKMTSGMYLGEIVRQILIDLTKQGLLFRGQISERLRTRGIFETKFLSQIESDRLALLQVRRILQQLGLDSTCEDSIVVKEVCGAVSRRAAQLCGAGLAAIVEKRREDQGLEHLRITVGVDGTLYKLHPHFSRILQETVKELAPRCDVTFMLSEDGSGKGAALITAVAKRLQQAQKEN
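Assay system: recombinant HKDC1 hexokinase; detection: coupled resazurin fluorescence, excitation 525 nm, emission 613 nm; benchmarks: DMSO-plus-enzyme-mix negative control, buffer-substituted positive control; compound dosing: single 20 µM dose; schedule: 90 min at room temperature in dark; also added: glucose plus 1 mM ATP as hexokinase substrates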
PfGluPho conf: PfG6PD inhibition, single-dose confirmed; shares compounds with PfGluPho inh; recombinant PfGluPho, NADPH-diaphorase-resazurin fluorescence; inhibition, % at 20 µM; 2,400 tested, 34% active; AID 504753;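 active means inhibition of at least 50% at 20 µM in any single replicate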
Diaph ctr 10uM: inhibits diaphorase or oxidizes, flagging false PfG6PD hits | shares compounds with PfGluPho inh | diaphorase-coupled resazurin reduction, fluorescence, NADPH 10 uM | inhibition, % at 20 µM | 820 tested, 39% active | AID 504862;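 active means average inhibition reaching 50% or more with the compound at 20 µM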;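 further: resorufin red fluorescence formed as diaphorase reduces resazurin using NADPH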
Diaphorase 30uM: inhibits diaphorase or oxidizes, flagging false PfG6PD hits; shares compounds with PfGluPho inh; 820 tested, 29% active; inhibition, % at 20 µM; Diaphorase/resazurin coupled assay, resorufin fluorescence, 30 uM NADPH;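 active means inhibition averaging 50% or more, tested at 20 µM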
A number is an active result; n = inactive; x = no result shown. Hits are enriched below; roughly 1.6% of the tested compounds scored in any of these assays.

SMILES	PKA-R2B activ	PfGluPho inh	T cell HTS	ATG4B inh	PKA-R1A act	HKDC1 inh	PfGluPho conf	others
CCC(=O)N(C)C[C@H]1Oc2cc(Br)ccc2S(=O)(=O)N([C@@H](C)CO)C[C@H]1C	n	n	x	x	n	x	x
COc1cc(/C=N/N2CCN(C3c4ccccc4-c4ccccc43)CC2)cc(OC)c1O	n	75.8	n	n	n	n	n
COC(=O)c1sc(NC(=S)NNC(=O)c2c(Br)c(C)nn2C)c(C(=O)OC)c1C	n	61.3	n	n	n	n	n
O=[N+]([O-])c1ccc(Oc2cccc3cccnc23)c(Cl)c1	n	111	n	n	n	n	80	Diaph ctr 10uM=72;Diaphorase 30uM=60
CN(C)c1ccc(NC(=S)c2ccc3ccccc3n2)cc1	n	67	n	n	n	n	n
CN(Cc1cccnc1)C(=O)c1cc(COc2ccc3c(c2)CCCC3)on1	n	n	n	n	n	n	x
CC(C)(C)c1nnc(NC(=O)c2ccc(Cl)nc2)s1	n	102.7	n	n	n	n	95.1	Diaph ctr 10uM=80.8;Diaphorase 30uM=62.3
Nc1c(C(=O)N2CCOCC2)sc(=S)n1-c1ccccc1	n	59	n	n	n	n	n
CCC(=O)OCCNc1cc(Sc2nc3ccccc3s2)c2nonc2c1[N+](=O)[O-]	n	79.2	n	n	n	n	64.0	Diaph ctr 10uM=n;Diaphorase 30uM=n
O=C(OCC(O)CO)c1ccccc1Nc1ccnc2cc(Cl)ccc12 (stereo not drawn)	n	82	n	n	n	n	n
CCCC(=O)Nc1nc(-c2ccc(OC)cc2)cs1	n	n	n	n	n	n	x
COc1ccc(C(=O)c2coc(-c3ccccc3C(=O)O)c2C(=O)O)cc1	n	n	n	n	n	n	x
Oc1c(I)cc(I)c2cccnc12	n	65	n	n	n	n	n
Cc1nnc(Sc2cc(NCCO)c([N+](=O)[O-])c3nonc23)s1	n	85.6	x	n	n	n	67.8	Diaph ctr 10uM=n;Diaphorase 30uM=n
O=C(OCCCOC(=O)c1ccccc1O)c1ccccc1O	x	x	n	x	x	x	x
COc1ccc(C)cc1Nc1n[n+](-c2ccccc2)c(-c2c(Cl)cccc2Cl)s1	x	73	n	n	x	n	n
c1ccc(-c2cc3c(ccc4nonc43)nn2)cc1	n	n	n	n	n	n	x
O=C(CCS(=O)(=O)c1ccc(F)cc1)Nc1nc(-c2ccncc2)cs1	n	61	n	n	n	n	n
Cc1cc(C(=O)NCC(c2ccco2)N(C)C)ccc1[N+](=O)[O-] (stereo not drawn)	n	n	n	n	n	n	x
CC(C)(CNC(=O)c1cccc(NS(=O)(=O)c2ccc(Br)cc2)c1)N1CCOCC1	n	n	n	n	n	n	x
Brc1cc2[nH]cnc2c2ccccc12	n	59.3	n	n	n	n	50.4	Diaph ctr 10uM=n;Diaphorase 30uM=n
Cc1ccc(SCCC(=O)N/N=C/c2cccnc2)cc1	n	74	n	n	n	n	67	Diaph ctr 10uM=80;Diaphorase 30uM=66
CCc1ccc(Nc2n[n+](-c3ccccc3)c(-c3ccc(N(CC)CC)cc3)s2)cc1	n	n	n	n	n	n	x
O=c1cc(CCl)nc(Cc2c(Cl)cccc2Cl)[nH]1	n	n	n	n	n	n	x
O=C(Nc1nnc(S(=O)(=O)N2CCCC2)s1)c1cccc([N+](=O)[O-])c1	n	97.3	n	n	n	n	76.7	Diaph ctr 10uM=50.1;Diaphorase 30uM=n
SMILES	PKA-R2B activ	PfGluPho inh	T cell HTS	ATG4B inh	PKA-R1A act	HKDC1 inh	PfGluPho conf	others
Cc1ccc(NNC(=O)Nc2ccc(Cl)cc2)nn1	x	68.1	n	n	x	n	n
CN(C(=O)CSc1nc2scc(-c3ccccc3)c2c(=O)[nH]1)c1ccccc1	n	n	n	n	n	n	x
Cc1cccc(C(=O)Nc2ccc(C(=O)c3ccncc3)cc2)c1	n	64.3	x	x	n	x	n
C=CCSc1nnc(NC(=O)c2ccc(Cl)nc2)s1	n	82.2	n	n	n	n	77.9	Diaph ctr 10uM=71.8;Diaphorase 30uM=n
CNC(=O)C[C@H]1C(=O)N(c2ccccc2)C[C@@H]1C	n	n	x	x	n	x	x
COc1ccc(C(=O)Nc2nnc(S(=O)(=O)N(C)Cc3ccccc3)s2)cc1	n	71.2	n	n	n	n	n
CCOC(=O)c1ccc(NC(=O)c2cc3ccccc3o2)cc1	n	67.2	n	n	n	n	n
CCCCN(C(=O)COC(=O)COc1c(C)cc(C)cc1C)c1c(N)n(CCC)c(=O)[nH]c1=O	n	n	n	n	n	n	x
O=C(O)/C=C/C(=O)Nc1cccc2c1-c1ccccc1C2=O	n	n	x	n	n	n	x
O=[N+]([O-])c1ccc(-[n+]2ccc3ccccc3c2)c([N+](=O)[O-])c1	n	93.8	n	n	n	n	67.0	Diaph ctr 10uM=n;Diaphorase 30uM=n
CC(CCCN(C)C)C(Cc1ccccc1)c1ccccc1 (stereo not drawn)	x	n	n	n	x	n	x
O=Cc1ccc(OCc2cn(CC(=O)c3ccc(O)cc3)nn2)cc1	n	n	x	n	n	n	x
Cc1nc2c(C)c(C)c(C)c(C)c2nc1C	x	n	n	n	x	n	x
O=C1/C(=N\S(=O)(=O)c2cccs2)C([n+]2cccc(Cc3ccccc3)c2)=C([O-])c2ccccc21	x	63.0	n	n	x	n	n
COC(=O)CN1C(=S)N(c2ccc(Cl)cc2)C(=O)C1CC(=O)Nc1ccccc1 (stereo not drawn)	n	n	n	n	n	n	x
O=C(Nc1sc2c(c1C(=O)O)CCCC2)c1ccc(F)cc1	n	93	n	n	n	n	73	Diaph ctr 10uM=55;Diaphorase 30uM=55
Cc1cc(N/N=C/c2ccc(Cl)cc2)nc(NCc2ccccc2)n1	n	n	n	n	n	n	x
Cc1ccc(C)c(S(=O)(=O)N2CCN(C(=O)[C@H](C)N3C(=O)C4CC=CCC4C3=O)CC2)c1 (stereo partly drawn)	n	n	n	n	n	n	x
CC1=NN(c2nc(N)nc(/C(C#N)=C/c3ccc([N+](=O)[O-])o3)n2)C(C)(C)C1	n	69.1	x	n	n	n	n
Cc1ccc(NC(=S)NNC(=S)Nc2ccc(C)cc2)cc1	n	78.0	x	n	n	n	n
C=CCn1c(N)c(C(=O)NCCC2=CCCCC2)sc1=S	n	69	n	n	n	n	n
CCC(C(=O)NCCCN(CC)Cc1ccccc1)n1nc(C)c2sc3ccccc3c2c1=O (stereo not drawn)	n	n	n	n	n	n	x
Cc1ccc(/C=C/C(=O)NCc2ccc3c(c2)OCO3)o1	n	78	n	n	n	n	n
COC(=O)[C@]1(Cc2ccccc2)N[C@H](CN(C)C(=O)Nc2ccc(C(F)(F)F)cc2)[C@@H]2C(=O)N(C)C(=O)[C@@H]21	n	n	n	n	n	n	x
CC1=C/C(=C(/c2ccc(O)c(C)c2)c2ccccc2S(=O)(=O)O)C=CC1=O	n	n	n	n	n	n	x

Assay outcomes from PubChem BioAssay.
